The results in this text go back to ChEMBL document CHEMBL3425405, “Discovery of Small Molecules for Up-Regulating the Translation of Antiamyloidogenic Secretase, a Disintegrin and Metalloproteinase 10 (ADAM10), by Binding to the G-Quadruplex-Forming Sequence in the 5' Untranslated Region (UTR) of Its mRNA” (J Med Chem, 2015).

A short description of data set [1]: Binding affinity to ADAM10 A10-mutant RNA QGRS (unknown origin) by surface plasmon resonance method. (SPR reads the build-up and loss of mass on a sensor chip optically.)
Data set [2] in a line: Selectivity index, ratio of affinity to Bcl-2 RNA QGRS (unknown origin) to ADAM10 A10-Wt RNA QGRS (unknown origin) by Renilla/firefly dual luciferase reporter assay. A general note: A reporter such as luciferase makes a cellular process visible.
Data set [3] has as its system HeLa. Nature of the data set: Binding affinity to ADAM10 5'-UTR mutant RNA QGRS (unknown origin) transfected in human HeLa cells assessed as increase in luciferase mRNA expression at 0.5 to 2.5 uM after 24 hrs by RT-PCR method. It counts as cell-based.
Data set [4] relates to HEK-APP. Nature of the data set: Binding affinity to ADAM10 A10-RNA QGRS (unknown origin) transfected in HEK-APP cells assessed as increase in ADAM10 protein expression at 1.5 uM after 48 hrs by Western blotting method. It counts as cell-based. In short, it runs like this: (§1)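 HEK-APP cells (DMEM, 10% FBS, 2 mM glutamine, 0.2 mg/mL G418) treated with 0, 0.5, 0.75, 1 or 1.5 μM compound for 48 h. Lysates in Tris/NaCl/EDTA/1% Triton buffer immunoblotted for ADAM10, APP and β-actin; conditioned medium blotted for sAPPα. Signal by densitometry, normalized to β-actin, relative to blank control; mean ± SD, three independent experiments.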
A general note: A western blot detects proteins with antibodies after separation by electrophoresis.

Data set [5] relates to HEK293. Description: Reduction in Abeta40 protein production in APP expressing HEK cells at 1 uM after 48 hrs by ELISA method. More on the design: scale not given: the % may be the effect or the level left. The class given is functional, Homo sapiens. In short, it runs like this: (§2)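 HEK-APP cells treated 48 h with increasing compound concentrations (0.75, 1, 1.5 μM). Secreted Aβ40 in equal amounts of conditioned medium quantified by sandwich ELISA. Values expressed relative to blank control; mean ± SD of three independent experiments.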

A short description of data set [6]: Binding affinity to 5'-end biotinylated ADAM10 A10-mutant RNA QGRS (unknown origin) by surface plasmon resonance assay method. Put shortly:
(§3)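 SPR with 5′-biotinylated A10-RNA-Wt or A10-RNA-Mut immobilized on a neutravidin chip in running buffer (50 mM Tris-HCl pH 7.5, 100 mM KCl). Ligand serial dilutions in running buffer injected at 20 μL/min for association, then dissociation. Chip regenerated with 50 mM NaOH between runs.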

Data set [7] is described as follows: Toxicity against APP expressing HEK cells assessed as reduction in cell viability after 48 hrs by MTT assay. The class given is cell-based, HEK293. The note with it: human.
Data set [8] in a line: Binding affinity to ADAM10 A10-RNA QGRS (unknown origin) assessed as reduction in RNA G-quadruplex bands at 0.5 to 10 fold excess compound level by native gel electrophoresis method. In short, it runs like this: (§4)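 A10-RNA-Wt labeled with Cy3/Cy5 folded in 100 mM KCl, 10 mM Tris-HCl, 0.1 mM EDTA (pH 7.5): 95 °C for 5 min, then cooled to room temperature over 90 min. RNA (2 μM) incubated 5 min at room temperature in the dark with 0, 0.5, 1, 5 or 10-fold excess compound. Run on native 16% polyacrylamide gel at 4 °C.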

In data set [9] the test system is HEK-APP. Nature of the data set: Binding affinity to ADAM10 A10-RNA QGRS (unknown origin) transfected in HEK-APP cells assessed as increase in ADAM10 protein expression at 0.5 uM after 48 hrs by Western blotting method. It counts as cell-based. Put shortly:
as §1

For data set [10], the system named is HeLa. Nature of the data set: Toxicity against human HeLa cells assessed as effect on cell morphology at 0.5 to 2.5 uM after 24 hrs. It counts as cell-based. Put shortly:
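HeLa cells inspected for cell number and morphology before the luciferase read-out, after reporter-plasmid transfection and 24 h exposure to 0, 0.5, 1 or 2.5 μM compound.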

For data set [11], the system named is HeLa. Nature of the data set: Binding affinity to ADAM10 5'-UTR RNA QGRS (unknown origin) transfected in human HeLa cells assessed as increase in ADAM10 translation efficiency at 1 uM after 24 hrs by Renilla/firefly dual luciferase reporter assay. The class given is cell-based. Put shortly: (§5)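 HeLa cells transfected with 0.8 μg 5′UTR-Wt or 5′UTR-Mut dual-luciferase plasmid. After 12 h, incubated 24 h with 0, 0.5, 1 or 2.5 μM compound. Renilla luciferase normalized to firefly and expressed relative to the ligand-free control; mean ± SD of three independent experiments, each in triplicate.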

The test system of data set [12] is HeLa. Nature of the data set: Binding affinity to ADAM10 5'-UTR RNA QGRS (unknown origin) transfected in human HeLa cells assessed as increase in ADAM10 translation efficiency at 0.5 uM after 24 hrs by Renilla/firefly dual luciferase reporter assay. The class given is cell-based. Put shortly: as §5
Data set [13] relates to HeLa. Nature of the data set: Binding affinity to ADAM10 5'-UTR RNA QGRS (unknown origin) transfected in human HeLa cells assessed as increase in ADAM10 translation efficiency at 2.5 uM after 24 hrs by Renilla/firefly dual luciferase reporter assay. The class given is cell-based. In short, it runs like this: as §5
Data set [14] in a line: Binding affinity to ADAM10 A10-RNA QGRS (unknown origin) by microscale thermophoresis method.
Data set [15] in a line: Binding affinity to 5'-end biotinylated ADAM10 A10-RNA QGRS (unknown origin) by surface plasmon resonance assay method. In short, it runs like this: as §3
Data set [16] has as its system HeLa. Description: Binding affinity to ADAM10 5'-UTR mutant RNA QGRS (unknown origin) transfected in human HeLa cells assessed as increase in ADAM10 translation efficiency at 0.5 uM after 24 hrs by Renilla/firefly dual luciferase reporter assay. It counts as cell-based. Put shortly:
as §5

Data set [17] concerns HeLa. Description: Binding affinity to ADAM10 A10-RNA QGRS (unknown origin) transfected in human HeLa cells assessed as increase in ADAM10 translation efficiency at 2.5 uM after 24 hrs by Renilla/firefly dual luciferase reporter assay. The class given is cell-based. Put shortly: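 HeLa cells transfected with 0.8 μg A10-Wt, A10-Mut or A10-Del plasmid (G-quadruplex motif upstream of Renilla in psiCHECK-2). Screening: 24 h at a single 2 μM concentration. Follow-up: plasmid for 12 h, then 0, 0.5, 1 or 2.5 μM for 24 h. Renilla normalized to firefly, relative to untreated control; mean ± SD of three independent measurements.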

A short description of data set [18]: Effect on secondary structure of ADAM10 A10-RNA QGRS (unknown origin) by CD spectroscopy.
Data set [19] deals with HEK293. Nature of the data set: Reduction in Abeta40 protein production in APP expressing HEK cells at 0.75 uM after 48 hrs by ELISA method. It counts as functional, Homo sapiens. The arrangement: scale not given: the % may be the effect or the level left. In short, it runs like this: as §2
The nature of data set [20]: Binding affinity to ADAM10 A10-RNA QGRS (unknown origin) assessed as increase in RNA-ligand complexes at 0.5 to 10 fold excess compound level by native gel electrophoresis method. In short, it runs like this:
as §4

Data set [21] has as its system HeLa. Nature of the data set: Binding affinity to N-Ras RNA QGRS (unknown origin) transfected in human HeLa cells assessed as increase in ADAM10 translation efficiency at 2.5 uM after 24 hrs by Renilla/firefly dual luciferase reporter assay. The class given is cell-based. Put shortly: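 HeLa cells carrying luciferase reporter plasmids with the N-Ras, Bcl-2 or VEGF 5′-UTR quadruplex (or its mutant) treated with compound up to 2.5 μM for 24 h. Renilla/firefly luciferase activity then measured.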

Data set [22] concerns HeLa. Nature of the data set: Binding affinity to ADAM10 5'-UTR mutant RNA QGRS (unknown origin) transfected in human HeLa cells assessed as increase in ADAM10 translation efficiency at 1 uM after 24 hrs by Renilla/firefly dual luciferase reporter assay. The class given is cell-based. Put shortly: as §5

The Kd is the concentration at which binding is half-saturated. The IC50 is the concentration that gives 50% inhibition.

The source made the active and inactive calls. The rule behind the calls is not given here.

As for `CCn1c2ccccc2c2cc(/C=C/c3cc(N4CCN(C)CC4)c4ccccc4[n+]3C)ccc21.[I-]`, the dissociation constant Kd amounted to 700000 µM in data set [1], 4.9 µM in data set [14] and 6.1 µM in data set [15]. Further, the Selectivity Index in data set [2] was found to be 3. The result in data set [3], in data set [6], in data set [16], in data set [18] and in [22] was inactive. In addition, the Activity in [4] is 92.9%; in [5] it was 20.7%; in [9] it was 20.2%; in data set [10], “Non-toxic”; in data set [11], 22.5%; in [12], 9.7%. The Activity in data set [13] amounted to 44.8%; in data set [17] it was 87.3%; in data set [19] it was 7.7%; in [21], 20%. Moreover, in [7], the IC50 at 48 h was 10.7 µM. In addition, the outcome in data set [8] and in data set [20] was Active.
